Assay [1] concerns the target T1, Angiotensin-converting enzyme (Rattus norvegicus) (UniProt P47820).
T1 sequence (whole entry): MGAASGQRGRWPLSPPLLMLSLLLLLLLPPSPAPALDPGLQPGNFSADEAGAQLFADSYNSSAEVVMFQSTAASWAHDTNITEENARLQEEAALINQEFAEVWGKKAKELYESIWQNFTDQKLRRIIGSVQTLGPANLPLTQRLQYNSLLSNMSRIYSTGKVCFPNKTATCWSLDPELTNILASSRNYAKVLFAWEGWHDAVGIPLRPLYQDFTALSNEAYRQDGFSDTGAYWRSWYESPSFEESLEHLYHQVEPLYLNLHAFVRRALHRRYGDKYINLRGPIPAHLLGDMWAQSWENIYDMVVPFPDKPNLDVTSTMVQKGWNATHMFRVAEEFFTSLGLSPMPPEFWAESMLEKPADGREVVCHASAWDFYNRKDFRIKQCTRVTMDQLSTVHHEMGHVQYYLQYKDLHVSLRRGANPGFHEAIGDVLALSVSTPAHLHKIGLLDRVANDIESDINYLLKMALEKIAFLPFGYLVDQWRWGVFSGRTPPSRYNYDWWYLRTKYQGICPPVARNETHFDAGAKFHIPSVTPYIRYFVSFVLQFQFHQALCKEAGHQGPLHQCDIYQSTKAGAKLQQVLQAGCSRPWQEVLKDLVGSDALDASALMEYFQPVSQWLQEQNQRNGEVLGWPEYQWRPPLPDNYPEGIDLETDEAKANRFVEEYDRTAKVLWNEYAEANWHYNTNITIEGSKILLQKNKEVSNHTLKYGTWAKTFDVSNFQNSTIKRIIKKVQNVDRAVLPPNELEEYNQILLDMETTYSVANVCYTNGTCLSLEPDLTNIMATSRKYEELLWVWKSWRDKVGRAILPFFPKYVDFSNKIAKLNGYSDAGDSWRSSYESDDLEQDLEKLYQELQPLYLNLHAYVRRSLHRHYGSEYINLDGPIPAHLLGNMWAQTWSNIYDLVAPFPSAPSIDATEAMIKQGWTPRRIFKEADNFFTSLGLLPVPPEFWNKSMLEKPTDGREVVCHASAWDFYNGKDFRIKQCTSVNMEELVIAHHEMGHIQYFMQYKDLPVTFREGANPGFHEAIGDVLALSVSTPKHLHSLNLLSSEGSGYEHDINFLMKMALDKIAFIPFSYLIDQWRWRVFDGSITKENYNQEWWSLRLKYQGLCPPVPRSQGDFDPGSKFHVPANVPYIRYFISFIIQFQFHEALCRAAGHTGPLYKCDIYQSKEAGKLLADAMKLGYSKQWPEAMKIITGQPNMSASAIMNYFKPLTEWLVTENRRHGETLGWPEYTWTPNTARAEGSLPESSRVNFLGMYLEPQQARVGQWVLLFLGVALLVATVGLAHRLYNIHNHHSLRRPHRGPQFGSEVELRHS
In words: In vivo oral activity in normotensive rat and percent maximal inhibition of the angiotensin I pressor response. Format: functional, organism-based. The gist of the method:
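Catheterized conscious, unrestrained male Sprague-Dawley rats (225–275 g), recovered ≥2 weeks. […] Oral dose in 0.1 mL water, 5% NaHCO3 or 1% agar suspension. Aortic pressure read by transducer for up to 280 min. Maximum % inhibition is the mean of four animals per dose.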

Assay [2] deals with T1, Angiotensin-converting enzyme (Rattus norvegicus). In words: In vivo dose required to produce 50% inhibition against angiotensin I in normotensive rat after intravenous administration. The assay is classed as functional, organism-based. In a few lines: (§1)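 Conscious, unrestrained male Sprague-Dawley rats (225–275 g) with indwelling aortic and vena caval catheters, recovered ≥2 weeks. […] Compound given iv in 0.1 mL water or 5% NaHCO3, responses followed up to 70 min. Maximum % inhibition is the mean of four rats per dose; ED50 interpolated from plots of ≥3 doses.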

For assay [3], the target named is T2, Angiotensin-converting enzyme (Oryctolagus cuniculus, UniProt P12822).
T2 sequence (P12822 whole entry): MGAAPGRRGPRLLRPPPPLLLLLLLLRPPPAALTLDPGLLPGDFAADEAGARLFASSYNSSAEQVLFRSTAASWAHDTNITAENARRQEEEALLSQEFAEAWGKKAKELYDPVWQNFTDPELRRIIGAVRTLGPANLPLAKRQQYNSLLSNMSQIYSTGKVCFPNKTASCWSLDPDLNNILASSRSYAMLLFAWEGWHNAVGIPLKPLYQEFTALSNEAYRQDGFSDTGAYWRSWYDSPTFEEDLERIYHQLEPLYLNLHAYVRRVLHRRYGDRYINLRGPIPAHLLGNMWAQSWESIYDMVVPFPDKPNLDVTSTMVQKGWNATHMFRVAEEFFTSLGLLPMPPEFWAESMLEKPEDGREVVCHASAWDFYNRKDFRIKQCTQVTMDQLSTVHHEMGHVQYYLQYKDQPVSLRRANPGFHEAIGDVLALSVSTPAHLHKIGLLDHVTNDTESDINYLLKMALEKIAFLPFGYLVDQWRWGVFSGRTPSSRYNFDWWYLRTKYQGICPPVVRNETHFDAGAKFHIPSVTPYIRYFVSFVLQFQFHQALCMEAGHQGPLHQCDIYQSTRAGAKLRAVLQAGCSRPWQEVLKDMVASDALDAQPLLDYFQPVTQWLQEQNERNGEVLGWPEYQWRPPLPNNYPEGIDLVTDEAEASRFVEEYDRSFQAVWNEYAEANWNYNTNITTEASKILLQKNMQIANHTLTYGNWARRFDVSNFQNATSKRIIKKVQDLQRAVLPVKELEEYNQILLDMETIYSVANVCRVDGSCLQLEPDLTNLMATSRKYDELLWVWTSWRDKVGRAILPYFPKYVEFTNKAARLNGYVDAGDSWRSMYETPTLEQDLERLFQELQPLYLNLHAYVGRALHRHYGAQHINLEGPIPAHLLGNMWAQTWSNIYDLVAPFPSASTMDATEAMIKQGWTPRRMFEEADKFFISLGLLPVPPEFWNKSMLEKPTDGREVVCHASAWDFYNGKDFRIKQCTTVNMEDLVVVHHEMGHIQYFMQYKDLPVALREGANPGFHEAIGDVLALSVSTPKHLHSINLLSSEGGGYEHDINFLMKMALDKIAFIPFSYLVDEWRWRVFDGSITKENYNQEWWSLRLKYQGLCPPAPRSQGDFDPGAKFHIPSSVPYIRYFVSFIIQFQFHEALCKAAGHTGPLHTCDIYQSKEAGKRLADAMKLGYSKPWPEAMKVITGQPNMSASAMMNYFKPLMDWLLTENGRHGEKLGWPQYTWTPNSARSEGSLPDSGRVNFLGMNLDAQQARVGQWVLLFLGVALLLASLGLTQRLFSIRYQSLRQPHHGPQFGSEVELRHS
In words: Inhibition of rabbit lung angiotensin I converting enzyme (ACE) using hippuryl-histidyl-leucine as substrate. The following applies: read-out: I50.

For assay [4], the target named is T1, Angiotensin-converting enzyme (Rattus norvegicus). In words: In vivo dose required to produce 50% inhibition against angiotensin I (AI) in normotensive rat after intravenous administration. Format: functional, organism-based. The gist of the method: as §1

For 28 compounds, inhibition, ED50 and IC50 results are on record in ChEMBL document CHEMBL1124773, “(Phosphinyloxy)acyl amino acid inhibitors of angiotensin converting enzyme. 2. Terminal amino acid analogues of (S)-1-[6-amino-2 [[hydroxy(4-phenylbutyl)phosphinyl]oxy]-1-oxohexyl]-L-proline” (J Med Chem, 1990).

Broadly, the inhibition is the change of the read-out against control, counted positive when it falls. The ED50 is the dose at which the effect has come halfway, by size or by number of responders. The compound `NCCCC[C@H](OP(=O)(O)CCCCc1ccccc1)C(=O)N1CCC[C@H]1C(=O)O` yielded an inhibition in assay [1] of 90%. Besides, the 50% effect level in assay [2] (ED50) was put at a dose of 0.063 µmol/kg.
Consider `NCCCC[C@H](OP(=O)(O)CCCCc1ccccc1)C(=O)N1C[C@@H](C2CCCCC2)C[C@H]1C(=O)O`, for which, in assay [1], the inhibition is 33%. Further, it took a dose of 0.06 µmol/kg to reach the 50% effect level in assay [2] (ED50). Also, the IC50 in assay [3] is 11 nM.
The corresponding values for `NCCCC[C@H](OP(=O)(O)CCCCc1ccccc1)C(=O)N(CC(=O)O)C1CCCCC1` are 31%, 0.106 µmol/kg and 22 nM.
With `CSC1(SC)C[C@@H](C(=O)O)N(C(=O)[C@H](CCCCN)OP(=O)(O)CCCCc2ccccc2)C1`, the inhibition in assay [1] was 45%. The compound further had an ED50 in assay [2] of 0.14 µmol/kg. The IC50 in assay [3] turned out to be 16 nM.
`NCCCC[C@H](OP(=O)(O)CCCCc1ccccc1)C(=O)N1[C@H](C(=O)O)C[C@@H]2CCCC[C@@H]21` returned an inhibition in assay [1] of 14%. This compound also registered an ED50 in assay [2] of 0.1 µmol/kg. Also, the IC50 in assay [3] is 28 nM.
In the case of `NCCCC[C@H](OP(=O)(O)CCCCc1ccccc1)C(=O)N1C[C@H](O)C[C@H]1C(=O)O`, the ED50 in assay [2] is 0.339 µmol/kg. Moreover, in assay [3], the IC50 turned out to be 140 nM.
The compound `NCCCC[C@H](OP(=O)(O)CCCCc1ccccc1)C(=O)N1CC=C[C@H]1C(=O)O` registered an inhibition in assay [1] of 73%. Further, in assay [2], the 50% effective dose (ED50) worked out at 0.105 µmol/kg. Also, the IC50 in assay [3] was 43 nM.
The corresponding values for `NCCCC[C@H](OP(=O)(O)CCCCc1ccccc1)C(=O)N1C[C@@H](O)C[C@H]1C(=O)O` are 69%, 0.033 µmol/kg and 25 nM.
In assay [1], `NCCCC[C@H](OP(=O)(O)CCCCc1ccccc1)C(=O)N1C[C@@H](Cc2ccccc2)C[C@H]1C(=O)O` yielded an inhibition of 14%. The compound also registered an ED50 in assay [2] of 0.026 µmol/kg. The IC50 in assay [3] turned out to be 1 nM.
Consider `NCCCC[C@H](OP(=O)(O)CCCCc1ccccc1)C(=O)N1CC2(C[C@H]1C(=O)O)SCCS2`, for which, in assay [1], the inhibition is 51%. Besides, it took a dose of 0.018 µmol/kg to reach the 50% effect level in assay [2] (ED50). Besides, the IC50 in assay [3] stood at 1.5 nM.
The compound `NCCCC[C@H](OP(=O)(O)CCCCc1ccccc1)C(=O)N1C[C@H](C2CCCCC2)C[C@H]1C(=O)O` yielded an inhibition in assay [1] of 15%. This compound also displayed an ED50 in assay [2] of 0.11 µmol/kg. The IC50 in assay [3] was determined as 31 nM.
`NCCCC[C@H](OP(=O)(O)CCCCc1ccccc1)C(=O)N1c2ccccc2C[C@H]1C(=O)O` yielded an ED50 in assay [4] below 0.014 µmol/kg. In assay [1], this compound showed an inhibition of 13%. The IC50 in assay [3] was 4.4 nM.
Regarding `NCCCC[C@H](OP(=O)(O)CCCCc1ccccc1)C(=O)N1COC[C@H]1C(=O)O`, the ED50 in assay [2] came to 0.677 µmol/kg. The IC50 in assay [3] is 145 nM.
On to `NCCCC[C@H](OP(=O)(O)CCCCc1ccccc1)C(=O)N(CC(=O)O)c1ccc2c(c1)OCO2`, for which the inhibition in assay [1] is 69%. Further, in assay [2], the ED50 was 0.1 µmol/kg. Moreover, the IC50 in assay [3] was 24 nM.
The corresponding values for `NCCCC[C@H](OP(=O)(O)CCCCc1ccccc1)C(=O)N1CCS[C@H]1C(=O)O` are 50%, 0.163 µmol/kg and 81 nM.
Take `NCCCC[C@H](OP(=O)(O)CCCCc1ccccc1)C(=O)N1C[C@@H](c2ccccc2)C[C@H]1C(=O)O`: in assay [1], the inhibition was determined as 58%. The ED50 in assay [2] is 0.037 µmol/kg. In assay [3], the IC50 was 3.5 nM.
`NCCCC[C@H](OP(=O)(O)CCCCc1ccccc1)C(=O)N1[C@H](C(=O)O)C[C@@H]2CCC[C@@H]21` had a 50% effective dose (ED50) in assay [4] of 0.035 µmol/kg. Moreover, the inhibition in assay [1] came to 41%. Besides, the IC50 in assay [3] came to 26 nM.
The compound `COc1ccc(N(CC(=O)O)C(=O)[C@H](CCCCN)OP(=O)(O)CCCCc2ccccc2)cc1OC` registered an inhibition in assay [1] of 62%. Also, it took a dose of 0.04 µmol/kg to reach the 50% effect level in assay [2] (ED50). For the same compound, in assay [3], the IC50 worked out at 35 nM.
The corresponding values for `COc1ccc(N(CC(=O)O)C(=O)[C@H](CCCCN)OP(=O)(O)CCCCc2ccccc2)cc1` are 40%, 0.043 µmol/kg and 39 nM.
The corresponding values for `NCCCC[C@H](OP(=O)(O)CCCCc1ccccc1)C(=O)N1C[C@@H](Sc2ccccc2)C[C@H]1C(=O)O` are 15%, 0.047 µmol/kg and 3 nM.
Take `NCCCC[C@H](OP(=O)(O)CCCCc1ccccc1)C(=O)N1CC(F)(F)C[C@H]1C(=O)O`: the inhibition in assay [1] amounted to 49%. Also, the ED50 in assay [2] stood at 0.162 µmol/kg. For the same compound, the IC50 in assay [3] is 170 nM.
With `NCCCC[C@H](OP(=O)(O)CCCCc1ccccc1)C(=O)N1C[C@H](c2ccccc2)C[C@H]1C(=O)O`, the IC50 in assay [3] amounted to 270 nM.
Same read-out and setting: to `NCCCC[C@H](OP(=O)(O)CCCCc1ccccc1)C(=O)N1C[C@@H](F)C[C@H]1C(=O)O` belongs 160 nM.
Take `CS[C@H]1C[C@@H](C(=O)O)N(C(=O)[C@H](CCCCN)OP(=O)(O)CCCCc2ccccc2)C1`: in assay [1], the inhibition stood at 8%. Besides, it took a dose of 0.059 µmol/kg to reach the 50% effect level in assay [2] (ED50). In assay [3], the IC50 came out at 9.7 nM.
The corresponding values for `NCCCC[C@H](OP(=O)(O)CCCCc1ccccc1)C(=O)N1C[C@H](Sc2ccccc2)C[C@H]1C(=O)O` are 11%, 0.066 µmol/kg and 2.6 nM.
Compound `CS[C@@H]1C[C@@H](C(=O)O)N(C(=O)[C@H](CCCCN)OP(=O)(O)CCCCc2ccccc2)C1` displayed an inhibition in assay [1] of 16%. The same compound gave an ED50 in assay [2] of 0.031 µmol/kg. Further, the IC50 in assay [3] was found to be 9.3 nM.
The corresponding values for `NCCCC[C@H](OP(=O)(O)CCCCc1ccccc1)C(=O)N1CSC[C@H]1C(=O)O` are 46%, 0.124 µmol/kg and 91 nM.
As for `NCCCC[C@H](OP(=O)(O)CCCCc1ccccc1)C(=O)N1C[C@H](F)C[C@H]1C(=O)O`, the IC50 in assay [3] is 320 nM.
